{"source": "ChEMBL document CHEMBL1125359", "about": "“omega-[(4,6-Diphenyl-2-pyridyl)oxy]alkanoic acid derivatives: a new family of potent and orally active LTB4 antagonists” (J Med Chem, 1992)", "key": {"[1]": {"biological_target": "T1, Leukotriene B4 receptor 1 (Homo sapiens, UniProt Q15722)", "T1 sequence (Q15722 whole entry)": "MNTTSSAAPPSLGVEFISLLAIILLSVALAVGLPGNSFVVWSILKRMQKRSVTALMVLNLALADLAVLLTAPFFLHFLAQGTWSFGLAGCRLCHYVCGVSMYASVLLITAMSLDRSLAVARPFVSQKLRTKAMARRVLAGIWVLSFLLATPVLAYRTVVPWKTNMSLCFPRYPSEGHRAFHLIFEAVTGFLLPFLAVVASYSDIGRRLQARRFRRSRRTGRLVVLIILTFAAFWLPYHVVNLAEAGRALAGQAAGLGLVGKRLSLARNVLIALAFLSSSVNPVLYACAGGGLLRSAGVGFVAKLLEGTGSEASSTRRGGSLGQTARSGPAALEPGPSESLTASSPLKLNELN", "experiment": "Inhibition of [3H]-LTB4 binding to Leukotriene B4 receptor in the human polymorphonuclear leukocytes.", "in_short": "(§1)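 PMNs from normal donors' peripheral blood, isolated by dextran T500 sedimentation, Ficoll-Hypaque centrifugation and hypotonic lysis. Cells incubated with 0.5 nM [3H]LTB4 (173 Ci/mmol) for 15 min at 0 °C across a range of compound concentrations. Percent inhibition of specific binding measured; IC50 derived graphically, mean of three replicates, mostly on one cell preparation.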"}, "[2]": {"biological_target": "T1, Leukotriene B4 receptor 1", "experiment": "Inhibition of LTB4-induced elastase release in human polymorphonuclear leukocytes", "assay_type": "functional, cell-based"}, "[3]": {"biological_target": "Leukotriene B4 receptor 1 (Cavia porcellus)", "experiment": "Inhibition of [3H]LTB4 binding to Leukotriene B4 receptor in the guinea pig spleen membranes."}, "[4]": {"biological_target": "T1, Leukotriene B4 receptor 1", "experiment": "Inhibition of [3H]LTB4 binding to Leukotriene B4 receptor of human polymorphonuclear leukocytes", "in_short": "as §1"}}, "note": "pIC50: −log10 of the molar value."}
{"smiles": "CC(CCCCOc1cc(-c2ccc3c(c2)OCO3)cc(-c2ccccc2)n1)C(=O)O", "note": "(centres undefined)", "values": [{"measurement": "pIC50", "setting": "[1]", "value": 8.18}, {"measurement": "pIC50", "setting": "[2]", "value": 6.92}]}
{"smiles": "CC(CCCCOc1cc(-c2ccc3c(c2)OCO3)cc(-c2ccccc2Cl)n1)C(=O)O", "note": "(centres undefined)", "values": [{"measurement": "pIC50", "setting": "[1]", "value": 7.92}, {"measurement": "pIC50", "setting": "[2]", "value": 7.92}]}
{"smiles": "COc1ccc(/C=C/CCCCOc2ccc(C(=O)c3cccc(C(=O)O)c3)cc2CCC(=O)O)cc1", "values": [{"measurement": "pIC50", "setting": "[2]", "value": 6.00}, {"measurement": "pIC50", "setting": "[3]", "value": 8.70}]}
{"smiles": "O=C(O)CCCCCCOc1cc(-c2ccccc2)cc(-c2ccccc2)n1", "values": [{"measurement": "pIC50", "setting": "[1]", "value": 7.82}, {"measurement": "pIC50", "setting": "[2]", "value": 5.60}]}
{"smiles": "O=C(O)CCCCCOc1cc(-c2ccc([N+](=O)[O-])cc2)cc(-c2ccccc2)n1", "values": [{"measurement": "pIC50", "setting": "[1]", "value": 6.22}]}
{"smiles": "O=C(O)CCCCOc1cc(-c2ccccc2)cc(-c2ccccc2)n1", "values": [{"measurement": "pIC50", "setting": "[1]", "value": 6.52}, {"measurement": "pIC50", "setting": "[2]", "value": 4.70}]}
{"smiles": "NC(=O)CCCCCOc1cc(-c2ccccc2)cc(-c2ccccc2)n1", "values": [{"measurement": "pIC50", "setting": "[1]", "value": 6.82}]}
{"smiles": "O=C(O)CCCCCOc1cc(-c2ccccc2Cl)cc(-c2ccccc2)n1", "values": [{"measurement": "pIC50", "setting": "[2]", "value": "< 5.00"}]}
{"smiles": "CC(C)(CCCCCCOc1cc(-c2ccccc2)cc(-c2ccccc2)n1)C(=O)O", "values": [{"measurement": "pIC50", "setting": "[1]", "value": 7.22}, {"measurement": "pIC50", "setting": "[2]", "value": 7.00}]}
{"smiles": "O=C(O)CCCCCOc1cc(-c2ccccc2)cc(-c2ccccc2)n1", "values": [{"measurement": "pIC50", "setting": "[1]", "value": 7.52}, {"measurement": "pIC50", "setting": "[2]", "value": 5.70}]}
{"smiles": "CC(C)(CCCCOc1cc(-c2ccc(N)cc2)cc(-c2ccccc2)n1)C(=O)O", "values": [{"measurement": "pIC50", "setting": "[1]", "value": 8.02}, {"measurement": "pIC50", "setting": "[2]", "value": 7.82}]}
{"smiles": "O=C(O)CCCCCOc1cc(-c2ccccc2)cc(-c2ccc(F)cc2)n1", "values": [{"measurement": "pIC50", "setting": "[1]", "value": 7.52}, {"measurement": "pIC50", "setting": "[2]", "value": "< 5.00"}]}
{"smiles": "O=C(O)CCCCCOc1cc(-c2ccc3c(c2)OCO3)cc(-c2ccccc2)n1", "values": [{"measurement": "pIC50", "setting": "[1]", "value": 8.22}, {"measurement": "pIC50", "setting": "[2]", "value": 5.70}]}
{"smiles": "O=C(O)CCCCCOc1cc(-c2ccc(NC(=O)C(F)(F)F)cc2)cc(-c2ccccc2)n1", "values": [{"measurement": "pIC50", "setting": "[2]", "value": "< 5.00"}]}
{"smiles": "CC(CCCCOc1cc(-c2ccccc2)cc(-c2ccccc2F)n1)C(=O)O", "note": "(centres undefined)", "values": [{"measurement": "pIC50", "setting": "[1]", "value": 7.74}, {"measurement": "pIC50", "setting": "[2]", "value": 7.15}]}
{"smiles": "CC(C)(CCCCOc1cc(-c2ccccc2)cc(-c2ccccc2)n1)c1nnn[nH]1", "values": [{"measurement": "pIC50", "setting": "[1]", "value": 7.70}, {"measurement": "pIC50", "setting": "[2]", "value": 8.10}]}
{"smiles": "CC(CCCCOc1cc(-c2ccccc2)cc(-c2ccccc2)n1)C(=O)O", "note": "(centres undefined)", "values": [{"measurement": "pIC50", "setting": "[1]", "value": 7.52}, {"measurement": "pIC50", "setting": "[2]", "value": 7.66}]}
{"smiles": "CC(CCCCOc1cc(-c2ccccc2)cc(-c2ccccc2Cl)n1)C(=O)O", "note": "(centres undefined)", "values": [{"measurement": "pIC50", "setting": "[4]", "value": 8.22}, {"measurement": "pIC50", "setting": "[2]", "value": 7.40}]}
{"smiles": "COC(=O)CCCCCOc1cc(-c2ccccc2)cc(-c2ccccc2)n1", "values": [{"measurement": "pIC50", "setting": "[1]", "value": 7.00}, {"measurement": "pIC50", "setting": "[2]", "value": 6.00}]}
